These results are taken from ChEMBL document CHEMBL1134692, “QSAR study on the contribution of log P and E(s) to the in vitro antiprotozoal activity of glutathione derivatives” (J Med Chem, 2001).

The structures appear in SMILES notation.

A short description of data set [1]: Evaluated for its inhibitory activity against KB cells. Particulars: Homo sapiens, read-out: ED50 (the source's name); call rule not given here. The data set is classed as functional. The essentials:
(§1)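 KB cells (human oral pharyngeal carcinoma) grown in RPMI with 10% calf foetal serum at 37 °C, 5% CO2 in humidified air. Exposed to compound for 3 days under the same conditions, then viability read by Alamar Blue assay; ED50 reported.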

Data set [2] deals with Trypanosoma brucei brucei. Put plainly: Inhibitory activity against Trypanosoma brucei. The format is functional. Particulars: read-out: ED50 (the source's name). In short, it runs like this:
(§2)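 T. b. brucei S427 bloodstream trypomastigotes kept in HMI-18 with 20% heat-inactivated FCS at 37 °C, 5% CO2. Parasites at 2 × 10^5/mL were mixed 1:1 with compound, run in triplicate as a 3-fold dilution series from 30 μM top. Incubated 3 days at 37 °C; Alamar Blue read-out on day 3 gave ED50. Pentamidine positive control.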

Data set [3] is described as follows: Partition coefficient (logP). The data set is classed as physicochemical. Particulars: octanol/water.
The subject of data set [4] is Trypanosoma cruzi. Kind of data set: Evaluated for its inhibitory activity against Trypanosoma cruzi. The data set is classed as functional. Particulars: read-out: ED50 (the source's name). The essentials:
(§3)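 Starch-elicited female CD1 mouse peritoneal macrophages (4 × 10^4/well, RPMI-1640, 10% HIFCS) were infected after 24 h at 5:1 with T. cruzi Y trypomastigotes derived from MDCK cultures. Drug was applied as a 3-fold dilution series in quadruplicate for 3 days. Activity was the percentage of macrophages cleared of amastigotes. Nifurtimox control.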

The test system of data set [5] is Leishmania donovani. Put plainly: Inhibitory activity against Leishmania donovani. The format is functional. Particulars: read-out: ED50 (the source's name). The essentials:
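Starch-elicited peritoneal macrophages from female CD1 mice were plated at 4 × 10^4/well in RPMI-1640 with 10% HIFCS. After 24 h they were infected at 10:1 with L. donovani amastigotes (MHOM/ET/67/L82, hamster-passaged). Drug was given as a 3-fold dilution series in quadruplicate for 5 days. Activity was scored as the percentage of macrophages cleared of amastigotes. Sodium stibogluconate control.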

For data set [6], the system named is Trypanosoma cruzi. Kind of data set: (§4) Percent decrease in viable parasitesrelative to the control at 30 uM. The format is functional. The essentials:
(§5)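 Single concentration of 30 μM in the intracellular amastigote macrophage assays. Inhibition is expressed as the percent decrease in viable parasites relative to untreated control.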

A short description of data set [7]: Relative toxicity was evaluated as ED50 for KB cell line to that of ED50 for T.B. brucei. The format is organism-based. As to conditions: trypanosoma brucei brucei, KB cells versus Trypanosoma brucei brucei; read-out: Relative toxicity. The essentials:
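Ratio of ED50 against KB cells to ED50 against T. b. brucei bloodstream forms, each from the 3-day Alamar Blue assays.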

Data set [8] deals with Leishmania donovani. The data set is described as §4. The format is functional. The essentials:
as §5

Data set [9] deals with Leishmania donovani. Kind of data set: (§6) Percent decrease in viable parasitesrelative to the control. The format is functional. In short, it runs like this:
as §5

In data set [10] the test system is Trypanosoma cruzi. Put plainly: Evaluated for its inhibitory activity against Trypanosoma cruzi; NA= not active at 30 umol. The format is functional, organism-based. The essentials:
as §3

For data set [11], the system named is Trypanosoma brucei brucei. Put plainly: Compound was evaluated for its inhibitory activity against Trypanosoma brucei; NA= not active at 30 umol. The data set is classed as functional, organism-based. In short, it runs like this: as §2
The subject of data set [12] is Trypanosoma cruzi. The description is as §6. The data set is classed as functional. In short, it runs like this:
as §5

The species entered for another data set is Homo sapiens. Put plainly: Compound was evaluated for its inhibitory activity against KBcells. The data set is classed as functional. The essentials:
as §1

`CC(C)C(C)OC(=O)CNC(=O)C(CSc1ccc([N+](=O)[O-])cc1[N+](=O)[O-])NC(=O)CCC(NC(=O)OCc1ccccc1)C(=O)OC(C)C(C)C` (centres undefined): the EC50 is 245 µM in data set [1], 6 µM in data set [2], less than 30 µM with Trypanosoma cruzi [4] and 13.4 µM in the data set with Leishmania donovani [5]. Moreover, in data set [3], the logP worked out at 5.75. Testing at 30 µM with Trypanosoma cruzi [6] gave an inhibition of 64%. Besides, the selectivity ratio in data set [7] turned out to be 24.

For `CCCCC(C)OC(=O)CNC(=O)C(CSc1ccc([N+](=O)[O-])cc1[N+](=O)[O-])NC(=O)CCC(NC(=O)OCc1ccccc1)C(=O)OC(C)CCCC` (centres undefined), the EC50 in data set [1] was 178 µM; in data set [2], 5.2 µM; in the data set on Trypanosoma cruzi [4], more than 30 µM; in the data set with Leishmania donovani [5] it was more than 30 µM. In data set [3], this compound came in with a logP of 6.87. For the same compound, the figures for the inhibition at 30 µM with Leishmania donovani [8] and in the data set on Trypanosoma cruzi [6] were 6% and 21%, respectively. Moreover, the selectivity ratio in data set [7] is 46.

For the compound `CCCCOC(=O)C(CCC(=O)NC(CSc1ccc([N+](=O)[O-])cc1[N+](=O)[O-])C(=O)NCC(=O)O)NC(=O)OCc1ccccc1` (centres undefined), the Inhibition in the data set on Leishmania donovani [9] came to 12%. For the same compound, the EC50 in data set [2] was 10.3 µM; with Trypanosoma cruzi [4], more than 30 µM; in the data set with Leishmania donovani [5] it was more than 30 µM. This compound yielded a logP in data set [3] of 2.8.

With `CC(C)OC(=O)CNC(=O)C(CSc1ccc([N+](=O)[O-])cc1[N+](=O)[O-])NC(=O)CCC(NC(=O)OCc1ccccc1)C(=O)O` (centres undefined), in the data set with Trypanosoma cruzi [10], the “Activity against T. cruzi” value is “not active at 30 umol”. The compound further showed a lipophilicity (logP) in [3] of 2.23. Besides, the NA entry in data set [11] was “not active at 30 umol”.

As to `CCCOC(=O)CNC(=O)C(CSc1ccc([N+](=O)[O-])cc1[N+](=O)[O-])NC(=O)CCC(NC(=O)OCc1ccccc1)C(=O)O` (centres undefined), the “Activity against T. cruzi” value with Trypanosoma cruzi [10] was “not active at 30 umol”. Further, in [3], the logP is 2.31. The NA result in [11] is “not active at 30 umol”. The EC50 with Leishmania donovani [5] was more than 30 µM.

Take `CCCCCCCCOC(=O)CNC(=O)C(CSc1ccc([N+](=O)[O-])cc1[N+](=O)[O-])NC(=O)CCC(NC(=O)OCc1ccccc1)C(=O)OCCCCCCCC` (centres undefined): the EC50 was 95.3 µM in data set [1] and more than 30 µM in the data set on Leishmania donovani [5]. The compound further returned an Inhibition with Leishmania donovani [9] of 11%. The “Activity against T. cruzi” value in the data set with Trypanosoma cruzi [10] is “not active at 30 umol”. Also, the logP in data set [3] was 8.99. The NA entry in data set [11] was “not active at 30 umol”.

For the compound `O=C(CCC(NC(=O)OCc1ccccc1)C(=O)OCCF)NC(CSc1ccc([N+](=O)[O-])cc1[N+](=O)[O-])C(=O)NCC(=O)OCCF` (centres undefined), the EC50 in [1] is 15.2 µM; in [2], 21.8 µM; in the data set with Trypanosoma cruzi [4] it was more than 30 µM; in the data set with Leishmania donovani [5], more than 30 µM. For the same compound, the Inhibition was 26% with Leishmania donovani [9] and 8% in the data set with Trypanosoma cruzi [12]. In data set [3], the logP stood at 2.97. Further, the selectivity ratio in data set [7] came to 0.99.

For `O=C(CCC(NC(=O)OCc1ccccc1)C(=O)OCCCCl)NC(CSc1ccc([N+](=O)[O-])cc1[N+](=O)[O-])C(=O)NCC(=O)OCCCCl` (centres undefined), the EC50 in data set [1] was 0.39 µM; in data set [2] it was 1.05 µM; in the data set with Trypanosoma cruzi [4], more than 30 µM; in the data set with Leishmania donovani [5] it was more than 30 µM. The compound also had an Inhibition with Trypanosoma cruzi [12] of 35%. Also, the logP in data set [3] came out at 4.58. In [7], the selectivity ratio came out at 0.8.

With `CCCCCCOC(=O)CNC(=O)C(CSc1ccc([N+](=O)[O-])cc1[N+](=O)[O-])NC(=O)CCC(NC(=O)OCc1ccccc1)C(=O)OCCCCCC` (centres undefined), the EC50 in data set [1] was 109 µM; in [2], 5.8 µM; in the data set on Trypanosoma cruzi [4], more than 30 µM; in the data set with Leishmania donovani [5], more than 30 µM. The compound also had an Inhibition in the data set with Trypanosoma cruzi [12] of 36%. The logP in data set [3] was found to be 7.02. The selectivity ratio in data set [7] amounted to 18.8.

On to `CCCC(C)OC(=O)CNC(=O)C(CSc1ccc([N+](=O)[O-])cc1[N+](=O)[O-])NC(=O)CCC(NC(=O)OCc1ccccc1)C(=O)OC(C)CCC` (centres undefined), for which the EC50 in data set [1] was 393 µM; in [2], 3.34 µM; with Trypanosoma cruzi [4], more than 30 µM; with Leishmania donovani [5], more than 30 µM. Moreover, the logP in [3] is 5.89. In addition, the inhibition at 30 µM with Leishmania donovani [8] amounted to 25%; with Trypanosoma cruzi [6] it was 17%. Besides, the selectivity ratio in data set [7] worked out at 118.

In the case of `O=C(CCC(NC(=O)OCc1ccccc1)C(=O)OC1CCCC1)NC(CSc1ccc([N+](=O)[O-])cc1[N+](=O)[O-])C(=O)NCC(=O)OC1CCCC1` (centres undefined), the EC50 in [1] is 50.5 µM; in data set [2], 0.18 µM; in the data set with Trypanosoma cruzi [4], more than 30 µM; with Leishmania donovani [5], 29.6 µM. Moreover, the logP in data set [3] is 5.67. For the same compound, the inhibition at 30 µM in the data set with Trypanosoma cruzi [6] came out at 30%. The selectivity ratio in [7] was 280.

Turning to `CCCCCOC(=O)CNC(=O)C(CSc1ccc([N+](=O)[O-])cc1[N+](=O)[O-])NC(=O)CCC(NC(=O)OCc1ccccc1)C(=O)OCCCCC` (centres undefined), the EC50 in data set [2] was 0.38 µM; in the data set on Trypanosoma cruzi [4] it was 6.7 µM; in the data set with Leishmania donovani [5], more than 30 µM. The logP in [3] turned out to be 6.04. Also, the selectivity ratio in data set [7] was 789. In addition, the ED50 in the data set filed under Homo sapiens is more than 300 µM.

`CC(C)CC(C)OC(=O)CNC(=O)C(CSc1ccc([N+](=O)[O-])cc1[N+](=O)[O-])NC(=O)CCC(NC(=O)OCc1ccccc1)C(=O)OC(C)CC(C)C` (centres undefined): the EC50 is 43.2 µM in data set [1], 0.25 µM in data set [2], more than 30 µM in the data set on Trypanosoma cruzi [4] and more than 30 µM in the data set with Leishmania donovani [5]. Moreover, the logP in data set [3] amounted to 6.73. For the same compound, the inhibition at 30 µM with Leishmania donovani [8] amounted to 8%; in the data set on Trypanosoma cruzi [6] it was 31%. For the same compound, the selectivity ratio in data set [7] amounted to 173.

The logP is the decadic logarithm of the partition coefficient of the neutral form, usually between octanol and water. By inhibition is commonly meant the drop in the measured response relative to a control, in per cent. For orientation: Inhibition means the change of the read-out against control, counted positive when it falls.
